Assay results published in ChEMBL document CHEMBL1800057, “Discovery of dual inducible/neuronal nitric oxide synthase (iNOS/nNOS) inhibitor development candidate 4-((2-cyclobutyl-1H-imidazo[4,5-b]pyrazin-1-yl)methyl)-7,8-difluoroquinolin-2(1H)-one (KD7332) part 2: identification of a novel, potent, and selective series of benzimidazole-quinolinone …” (J Med Chem, 2010).

Tests used:
Cytochrome P450 1A2 = molecular target: T1, Cytochrome P450 1A2 (Homo sapiens, UniProt P05177); assay: Inhibition of human CYP1A2 at >100uM; type: ADME
T1 sequence (P05177 whole entry): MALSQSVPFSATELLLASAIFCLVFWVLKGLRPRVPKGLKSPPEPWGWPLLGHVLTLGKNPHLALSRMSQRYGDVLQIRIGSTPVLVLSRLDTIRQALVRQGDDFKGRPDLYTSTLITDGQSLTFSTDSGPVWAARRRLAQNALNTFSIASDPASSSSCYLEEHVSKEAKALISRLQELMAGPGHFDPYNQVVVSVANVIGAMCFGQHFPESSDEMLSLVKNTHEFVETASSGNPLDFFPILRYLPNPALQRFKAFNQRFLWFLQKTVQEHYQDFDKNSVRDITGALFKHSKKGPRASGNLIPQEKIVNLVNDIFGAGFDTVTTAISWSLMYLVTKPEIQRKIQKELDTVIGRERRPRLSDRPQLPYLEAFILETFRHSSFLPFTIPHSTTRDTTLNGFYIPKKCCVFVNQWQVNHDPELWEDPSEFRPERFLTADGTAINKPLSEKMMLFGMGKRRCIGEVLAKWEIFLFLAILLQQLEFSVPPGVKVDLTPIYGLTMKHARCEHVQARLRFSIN

[1] = Volume of distribution at steady state in mouse at 3 mg/kg, iv and 10 mg/kg, po; type: ADME, organism-based; conditions: in vivo, read-out: Vdss
Cytochrome P450 3A4 = Cytochrome P450 3A4 (Homo sapiens, UniProt P08684); assay: Inhibition of human CYP3A4; type: ADME
Cytochrome P450 3A4, sequence (P08684 whole entry): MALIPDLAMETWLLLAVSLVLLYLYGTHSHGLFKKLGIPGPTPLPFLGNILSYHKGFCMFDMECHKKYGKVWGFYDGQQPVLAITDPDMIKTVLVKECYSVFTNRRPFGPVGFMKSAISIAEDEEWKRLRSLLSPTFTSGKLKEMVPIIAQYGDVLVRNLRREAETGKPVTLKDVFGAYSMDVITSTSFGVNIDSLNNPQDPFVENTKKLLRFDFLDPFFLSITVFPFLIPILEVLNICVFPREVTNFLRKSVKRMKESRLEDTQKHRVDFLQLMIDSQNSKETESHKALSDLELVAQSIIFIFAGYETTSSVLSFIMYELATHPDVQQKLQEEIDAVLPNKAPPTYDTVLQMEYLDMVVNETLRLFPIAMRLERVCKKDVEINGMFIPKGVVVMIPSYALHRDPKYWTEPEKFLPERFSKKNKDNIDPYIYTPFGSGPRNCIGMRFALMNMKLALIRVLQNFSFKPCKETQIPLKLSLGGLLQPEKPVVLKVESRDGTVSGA

Cytochrome P450 2C19 = Cytochrome P450 2C19 (Homo sapiens, UniProt P33261); assay: Inhibition of human CYP2C19; type: ADME
Cytochrome P450 2C19, sequence (P33261 whole entry): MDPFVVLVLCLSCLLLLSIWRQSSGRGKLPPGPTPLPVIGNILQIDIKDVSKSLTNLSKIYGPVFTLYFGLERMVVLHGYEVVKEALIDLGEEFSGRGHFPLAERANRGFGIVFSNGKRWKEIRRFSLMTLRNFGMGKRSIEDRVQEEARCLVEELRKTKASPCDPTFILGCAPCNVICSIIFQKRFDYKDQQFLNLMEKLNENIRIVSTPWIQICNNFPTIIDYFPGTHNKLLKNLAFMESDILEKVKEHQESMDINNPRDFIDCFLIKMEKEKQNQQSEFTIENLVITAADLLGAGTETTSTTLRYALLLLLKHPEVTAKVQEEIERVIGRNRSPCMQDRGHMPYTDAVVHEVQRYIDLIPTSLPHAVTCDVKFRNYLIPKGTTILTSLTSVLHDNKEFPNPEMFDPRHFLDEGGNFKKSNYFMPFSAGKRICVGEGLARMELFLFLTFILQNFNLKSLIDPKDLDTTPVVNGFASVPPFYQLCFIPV

Cytochrome P450 2D6 = Cytochrome P450 2D6 (Homo sapiens, UniProt P10635); assay: Inhibition of human CYP2D6 at >100 uM; type: ADME
Cytochrome P450 2D6, sequence (P10635 whole entry): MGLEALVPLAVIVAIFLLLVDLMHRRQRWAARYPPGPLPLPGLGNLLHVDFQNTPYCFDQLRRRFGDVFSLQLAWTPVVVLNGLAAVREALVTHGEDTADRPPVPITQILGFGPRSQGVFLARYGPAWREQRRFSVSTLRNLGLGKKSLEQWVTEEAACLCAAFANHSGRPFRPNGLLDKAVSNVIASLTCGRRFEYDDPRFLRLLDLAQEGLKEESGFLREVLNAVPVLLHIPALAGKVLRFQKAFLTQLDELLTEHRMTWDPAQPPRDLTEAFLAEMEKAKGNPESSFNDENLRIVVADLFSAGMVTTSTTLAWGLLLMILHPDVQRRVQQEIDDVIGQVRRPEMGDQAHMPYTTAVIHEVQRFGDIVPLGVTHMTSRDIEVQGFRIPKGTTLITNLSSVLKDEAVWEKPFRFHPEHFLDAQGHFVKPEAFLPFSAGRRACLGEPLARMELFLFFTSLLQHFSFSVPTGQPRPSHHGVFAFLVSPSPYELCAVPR

Mus musculus = assay: Inhibition of LPS-induced iNOS activation in BALB/c mouse assessed as plasma nitrate levels administered via oral gavage before LPS challenge measured after 6 to 8 hrs using 2,3-diaminonaphthalene by fluorescence assay; type: functional
In short: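 Male BALB/c mice dosed by oral gavage (90% PEG/5% Tween 80/5% PVP + 0.5% w/v CMC) immediately before LPS (10 mg/kg ip in 0.9% NaCl). Mice killed at 6 h. EDTA plasma analysed for nitrate and drug levels; nitrite measured by DAN fluorescence.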

Nitric oxide synthase 3 = molecular target: T2, Nitric oxide synthase 3 (Homo sapiens, UniProt P29474); assay: Inhibition of human eNOS expressed in HEK293 cells assessed as inhibition A23187 induced nitric oxide production incubated for 24 hrs measured after 18 hrs of […] challenge using 2,3-diaminonaphthalene by fluorescence assay; type: cell-based
T2 sequence (P29474 whole entry): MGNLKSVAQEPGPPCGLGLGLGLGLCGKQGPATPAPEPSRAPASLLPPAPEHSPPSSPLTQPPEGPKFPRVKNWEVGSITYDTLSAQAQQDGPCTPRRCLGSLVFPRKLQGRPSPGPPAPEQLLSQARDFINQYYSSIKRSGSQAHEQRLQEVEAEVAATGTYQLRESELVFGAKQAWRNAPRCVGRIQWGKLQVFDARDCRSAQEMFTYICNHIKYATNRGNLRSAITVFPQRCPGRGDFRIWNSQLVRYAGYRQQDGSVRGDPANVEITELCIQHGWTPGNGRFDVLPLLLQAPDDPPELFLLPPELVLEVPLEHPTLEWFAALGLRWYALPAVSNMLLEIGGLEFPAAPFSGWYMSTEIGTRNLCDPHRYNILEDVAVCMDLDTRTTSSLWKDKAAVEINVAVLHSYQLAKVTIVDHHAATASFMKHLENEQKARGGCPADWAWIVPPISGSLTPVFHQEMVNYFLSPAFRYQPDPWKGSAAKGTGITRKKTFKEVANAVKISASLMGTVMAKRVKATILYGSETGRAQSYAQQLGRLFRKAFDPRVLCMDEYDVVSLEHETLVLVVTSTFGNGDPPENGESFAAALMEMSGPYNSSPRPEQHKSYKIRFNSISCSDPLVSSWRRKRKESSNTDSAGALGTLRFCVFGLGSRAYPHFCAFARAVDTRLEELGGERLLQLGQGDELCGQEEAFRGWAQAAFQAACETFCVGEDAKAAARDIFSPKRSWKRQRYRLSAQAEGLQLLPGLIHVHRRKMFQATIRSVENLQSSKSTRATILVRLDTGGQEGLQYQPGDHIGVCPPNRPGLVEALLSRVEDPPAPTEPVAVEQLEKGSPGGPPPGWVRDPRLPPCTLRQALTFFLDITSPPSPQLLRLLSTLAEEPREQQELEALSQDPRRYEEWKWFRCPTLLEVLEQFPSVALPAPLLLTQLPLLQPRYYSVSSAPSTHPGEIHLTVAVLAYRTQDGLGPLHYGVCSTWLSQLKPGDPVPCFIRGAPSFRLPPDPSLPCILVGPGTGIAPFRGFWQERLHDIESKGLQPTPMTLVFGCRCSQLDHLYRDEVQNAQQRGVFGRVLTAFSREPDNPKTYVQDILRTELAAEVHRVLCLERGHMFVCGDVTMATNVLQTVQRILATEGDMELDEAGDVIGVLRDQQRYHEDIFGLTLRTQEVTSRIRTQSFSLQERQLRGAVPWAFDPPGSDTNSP
In short: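 HEK293 cells transfected for 4 h at 37 °C with human nNOS (10 μg) or human eNOS (15 μg) plasmid (Fugene 6, 3:1). Cells replated at 5e5 cells/mL and dosed with compound at once; SEITU (100 μM final) as positive control. After 24 h, cells activated with A23187 (83 nM final) for eNOS or ionomycin (30 μM final) for nNOS. NO read 18 h later as nitrite-DAN fluorescence.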

inhibition (INH) (Cytochrome P450 1A2) [%] | Vd [1] [L/kg] | EC50 (Cytochrome P450 3A4) [µM] | EC50 (Cytochrome P450 2C19) [µM] | inhibition (INH) (Cytochrome P450 2D6) [%] | EC50 (Nitric oxide synthase 3) [µM] | Structure (SMILES) | ED50 (Mus musculus) [mg/kg]
< 50 | 0.39 | > 100 | > 38 | < 50 | 16.5 | O=c1cc(Cn2c(C3CCC3)nc3nccnc32)c2ccc(F)c(F)c2[nH]1 | 1
 | 0.67 | 23 | 27 | < 50 | > 100 | O=c1cc(Cn2c(C3CC(F)(F)C3)nc3nccnc32)c2cccc(F)c2[nH]1 | 3
< 50 | 0.47 | > 60 | > 60 | < 50 | 26 | O=c1cc(Cn2c(C3CCC3)nc3nccnc32)c2cccc(F)c2[nH]1 | 1.5
< 50 | 6.8 | > 60 | > 60 | < 50 | 39 | CC(C)Cc1nc2nccnc2n1Cc1cc(=O)[nH]c2c(F)c(F)ccc12 | 0.5
 | 1.1 |  |  |  | > 100 | CC(C)Cc1nc2ccccc2n1Cc1cc(=O)[nH]c2c(F)c(F)ccc12 | 
